SMILES strings stand for the structures. Where only a bound is given, the exact number is not on record here.

Holding throughout (type): functional
The species entered for experiment [1] is Cavia porcellus. Kind of experiment: Antagonism of calcium-induced contractions of guinea pig ileal strips. Summed up: (§1)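 Guinea pig ileal strips held at 0.5 g resting tension, equilibrated 60 min, isometric recording. Depolarized with KCl (80 mM) 6 min, then cumulative CaCl2 0.2-8.0 mM; wash, control curve, then curves with three drug concentrations added right after KCl (6 min). Kb = concentration giving 2-fold rightward shift, from EC50 ratios; means of 3-10 experiments ± SE.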

The nature of experiment [2]: The compound was tested for inhibition of calcium influx into neuronal (NG108-15) cells. To be noted: Mus musculus. Summed up:
(§2)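 NG108-15 cells, differentiated with dibutyryl cAMP (1.0 mM, 4 days), loaded with Quin 2-AM (100 μM) 1 h at 37 °C, washed. Suspensions (ca. 3 × 10^6 cells) at 37 °C preincubated 1 min with drug, then depolarized with KCl (50 mM); fluorescence ex 339/em 492 nm. IC50 = half-maximal fluorescence decrease, logit analysis; means ± SE.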

Experiment [3] is described as follows: The compound was tested for inhibition of calcium influx into neuronal (NG108-15) cells. To be noted: Mus musculus. Summed up:
as §2

The species named for experiment [4] is Cavia porcellus. The experiment is described as follows: The compound was tested for antagonism of calcium-induced contractions of guinea pig ileal strips. Put shortly: as §1

Turning to `CCN(C)CC#CCCC1(C2(O)c3ccccc3Oc3ccccc32)SCCCS1`, the Kb in the experiment listed under Cavia porcellus [1] was determined as 1.51 µM.
The same measure, in the same setting: the same measure for `CN(CC#CCCC1(C2(O)c3ccccc3Sc3ccccc32)SCCCS1)CCCc1ccccc1`: 4.16 µM.
`COc1ccc(CCN(C)CC#CCCC(O)(c2ccccc2)C2SCCCS2)cc1OC` (stereo not drawn): the Kb in the experiment filed under Cavia porcellus [1] was 1.23 µM. Also, the IC50 in experiment [2] worked out at 1.8 µM.
Consider `CN(CC#CCCC1SCCCS1)CCCCc1ccccc1`, for which the Kb in the experiment listed under Cavia porcellus [1] turned out to be 3.43 µM.
Same read-out and setting: the same measure for `CN(CC#CCCC1SCCCS1)Cc1ccc2ccccc2c1`: 8.33 µM; for `CCN(CC)CC#CCCC1(C2(O)CCCc3ccccc32)SCCCS1` (stereo not drawn): 0.83 µM.
Still for that read-out and setting: under `CN(CC#CCCC1SCCCS1)Cc1ccccc1` stands 8.02 µM.
As for `CCN(CC)CC#CCCCC1(C2(O)c3ccccc3Oc3ccccc32)SCCCS1`, the Kb in the experiment filed under Cavia porcellus [1] worked out at 0.17 µM. Further, in experiment [2], the IC50 was 1 µM.
For the compound `CCN(CC)CC#CCCC1(C2(O)c3ccccc3CCc3ccccc32)SCCCS1`, the Kb in the experiment listed under Cavia porcellus [1] stood at 1.27 µM.
In the case of `CCCN(CC#CCC1(c2ccccc2)SCCCS1)CCC`, the antagonist dissociation constant (Kb) in the experiment listed under Cavia porcellus [1] is 1.01 µM. Also, the IC50 in experiment [2] is 1.7 µM.
In the case of `CCN(CC)CC#CCCCCC1SCCCS1`, the Kb in the experiment listed under Cavia porcellus [1] is greater than 5 µM.
On the same count and under the same terms, under `CCCN(CC#CCCCC1(C2(O)c3ccccc3Oc3ccccc32)SCCCS1)CCC` stands 0.47 µM; under `CCCN(CC#CCCCC1(C2(O)c3ccccc3Sc3ccccc32)SCCCS1)CCC`, 0.77 µM.
Consider `CCN(C)CC#CCCC1SCCCS1`, for which the IC50 in experiment [2] was greater than 10 µM.
As to `CN(CC#CCCC1(C2(O)c3ccccc3Sc3ccccc32)SCCCS1)CCCCc1ccccc1`, the Kb in the experiment listed under Cavia porcellus [1] turned out to be 3.4 µM.
Same read-out and setting: under `CN(C)CC#CCCC1(C2(O)c3ccccc3Oc3ccccc32)SCCCS1` stands 1.15 µM; under `CN(CC#CCCC1(C(O)(c2ccccc2)C2CCCCC2)SCCCS1)CCc1ccccc1` (stereo not drawn), 3.75 µM.
`CCN(CC)CC#CCC1(c2ccccc2)SCCCS1`: the antagonist equilibrium constant (Kb) in the experiment listed under Cavia porcellus [1] came to 4.27 µM. Further, the IC50 in experiment [2] was 6.4 µM.
For the compound `OC1(C2(CCC#CCN3CCCCC3)SCCCS2)c2ccccc2Sc2ccc(Cl)cc21` (stereo not drawn), the Kb in the experiment filed under Cavia porcellus [1] was found to be 6.09 µM.
The same measure, in the same setting: under `CN(CC#CCCC1(C(O)(c2ccccc2)c2ccccc2)SCCCS1)CCc1ccccc1` stands 2.65 µM; under `CCN(CC)CC#CCCC1(C(O)(c2ccccc2)C2CCCCC2)SCCCS1` (stereo not drawn), 1.14 µM; under `CCN(CC)CC#CCCC1(C(O)(c2ccccc2)C2CCCC2)SCCCS1` (stereo not drawn), 0.98 µM.
Same read-out and setting: under `CN(CC#CCCC1(C2(O)c3ccccc3Oc3ccccc32)SCCCS1)CCCc1ccccc1` stands 3.09 µM; under `CCN(CC#CCCC1(C2(O)c3ccccc3Oc3ccccc32)SCCCS1)C(C)C`, 0.46 µM.
Take `CN(CC#CCCC1SCCCS1)CCc1ccccc1`: the Kb in the experiment listed under Cavia porcellus [1] amounted to 2.27 µM.
Turning to `CCN(CC)CC#CCCC1(c2ccccc2)SCCCS1`, the Kb in the experiment listed under Cavia porcellus [1] is 0.9 µM. Besides, the concentration for half-maximal inhibition (IC50) in experiment [2] worked out at 6.8 µM.
As to `CN(CC#CCCC1(c2ccccc2)SCCCS1)CCc1ccccc1`, in the experiment listed under Cavia porcellus [1], the Kb was determined as 1.74 µM. Moreover, the half-inhibitory concentration (IC50) in experiment [2] was found to be 5.4 µM.
Take `CN(CC#CCCCC1SCCCS1)CCc1ccccc1`: the Kb in the experiment listed under Cavia porcellus [1] came out at 4.15 µM.
The same measure, in the same setting: the same measure for `CCN(CC)CC#CCCC1(C2(O)CCOc3ccccc32)SCCCS1` (stereo not drawn): 1.94 µM.
On to `OC1(C2(CCC#CCN3CCCCC3)SCCCS2)c2ccccc2Oc2ccccc21`, for which, in the experiment filed under Cavia porcellus [1], the Kb amounted to 0.39 µM. The IC50 in experiment [2] came out at 6.4 µM.
For the compound `CCN(CC)CC#CCCC(O)(c1ccccc1)C1SCCCS1` (stereo not drawn), the Kb in the experiment filed under Cavia porcellus [1] turned out to be 6.7 µM. For the same compound, the half-inhibitory concentration (IC50) in experiment [2] was 17.7 µM.
The like results for `CCN(CC)CC#CCCC1(C2(O)c3ccccc3Oc3ccccc32)SCCCS1` were, in that order, 0.16 µM and 2.3 µM.
For the compound `OCCN1CCN(CC#CCCC2SCCCS2)CC1`, the Kb in the experiment listed under Cavia porcellus [1] is greater than 10 µM.
Still for that read-out and setting: the same measure for `CN(C)CC#CCCC1(C2(O)c3ccccc3Sc3ccc(Cl)cc32)SCCCS1` (stereo not drawn): 2.33 µM; for `CN(CC#CCCC1(C2(O)c3ccccc3Sc3ccc(Cl)cc32)SCCCS1)CCCc1ccccc1` (stereo not drawn): greater than 7 µM.
As for `COc1ccc(CCN(C)CC#CCC2(c3ccccc3)SCCCS2)cc1OC`, in the experiment filed under Cavia porcellus [1], the Kb turned out to be 1.17 µM. In experiment [2], the IC50 was 1.5 µM.
For `CN(CC#CCCC(O)(c1ccccc1)C1SCCCS1)CCc1ccccc1` (stereo not drawn) the same measures were 2.25 µM and 1.6 µM.
For the compound `CCN(C)CC#CCCC1(C2(O)c3ccccc3Sc3ccccc32)SCCCS1`, the Kb in the experiment filed under Cavia porcellus [1] was determined as 0.57 µM.
On the same count and under the same terms, under `OC1(C2(CCC#CCN3CCCCC3)SCCCS2)c2ccccc2Sc2ccccc21` stands 3.66 µM; under `COc1ccc(N(C)CC#CCCC2SCCCS2)cc1OC`, 2.22 µM.
Still for that read-out and setting: the same measure for `CN(CC#CCCC1(C2(O)c3ccccc3Oc3ccccc32)SCCCS1)CCCCc1ccccc1`: 1.9 µM; for `CN(C)CC#CCCC1(C2(O)c3ccccc3Sc3ccccc32)SCCCS1`: 0.68 µM.
In the case of `CC(C)N(CC#CCCCC1(C2(O)c3ccccc3Oc3ccccc32)SCCCS1)C(C)C`, the Kb in the experiment filed under Cavia porcellus [1] turned out to be 0.2 µM. Further, the IC50 in experiment [2] was 4.6 µM.
On to `CN(CC#CCCC1SCCCS1)CCc1ccc2ccccc2c1`, for which, in the experiment filed under Cavia porcellus [1], the Kb stood at 4.73 µM.
Same read-out and setting: under `CN(CC#CCCCC1SCCCS1)Cc1ccccc1` stands 4.45 µM; under `CN(CC#CCCC1(C(O)(c2ccccc2)c2ccccc2)SCCCS1)Cc1ccccc1`, 3.17 µM; under `CCN(C)CC#CCCC1(C2(O)c3ccccc3Sc3ccc(Cl)cc32)SCCCS1` (stereo not drawn), 2.53 µM.
Same read-out and setting: under `CCN(CC)CC#CCCC1(C2(O)c3ccccc3Sc3ccc(Cl)cc32)SCCCS1` (stereo not drawn) stands 0.33 µM; under `CCCN(CC#CCCCC1SCCCS1)CCC`, 7.5 µM.
On to `CCN(CC)CC#CCCC1(C(c2ccccc2)c2ccccc2)SCCCS1`, for which the Kb in the experiment filed under Cavia porcellus [1] amounted to 0.5 µM.
Still for that read-out and setting: the same measure for `CCN(CC)CC#CCCC1(C2(O)c3ccccc3Sc3ccccc32)SCCCS1`: 0.13 µM; for `CCN(CC)CC#CCCCCC1(C2(O)c3ccccc3Oc3ccccc32)SCCCS1`: 1.74 µM.
Still for that read-out and setting: the same measure for `CCN(CC)CC#CCCC1(Cc2ccccc2)SCCCS1`: 1.96 µM.
For `CN(CC#CCCC1SCCCS1)CCCc1ccccc1`, in the experiment listed under Cavia porcellus [1], the Kb is 2.98 µM.
Same read-out and setting: the same measure for `CN1CCN(CC#CCCC2(C3(O)c4ccccc4Oc4ccccc43)SCCCS2)CC1`: 0.49 µM; for `CCN(CC)CC#CCCC1(C2(O)c3ccccc3C=Cc3ccccc32)SCCCS1`: 0.3 µM; for `CN(CC#CCCC1SCCCS1)CCc1cccc2ccccc12`: 1.52 µM.
Still for that read-out and setting: under `CN(CC#CCCC1(C(O)(c2ccccc2)c2ccccc2)SCCCS1)CCCc1ccccc1` stands 1.63 µM; under `COc1ccc(CCN(C)CC#CCCC(O[Si](C)(C)C)(c2ccccc2)C2SCCCS2)cc1OC` (stereo not drawn), 0.57 µM; under `CCN(CC)CC#CCCC1(C(C)(O)c2ccccc2)SCCCS1` (stereo not drawn), 2.51 µM.
As to `COc1ccc([C@@H]2Sc3ccccc3N(CCN(C)C)C(=O)[C@@H]2OC(C)=O)cc1` [DILTIAZEM], the half-inhibitory concentration (IC50) in experiment [3] came to 14.9 µM. Besides, the Kb in the experiment filed under Cavia porcellus [4] stood at 0.047 µM.
For `CCOC(=O)C1=C(C)NC(C)=C(C(=O)OC)C1c1cccc([N+](=O)[O-])c1` (stereo not drawn) [NITRENDIPINE], in the experiment listed under Cavia porcellus [1], the Kb turned out to be 0.002 µM. Besides, the IC50 in experiment [2] is 0.016 µM.
Regarding `COc1ccc(CCN(C)CCCC(C#N)(c2ccc(OC)c(OC)c2)C(C)C)cc1OC` (stereo not drawn) [VERAPAMIL], the Kb in the experiment listed under Cavia porcellus [1] stood at 0.02 µM. Also, the IC50 in experiment [2] came out at 6.5 µM.

Usually Kb stands for the equilibrium dissociation constant of an antagonist, usually derived from a functional assay. As a reminder, the IC50 is the concentration at which inhibition is half-maximal.

Source of the values: ChEMBL document CHEMBL1125878, “Aminoalkynyldithianes. A new class of calcium channel blockers” (J Med Chem, 1991).
